The EternaBench riboswitch data

System: MS2 coat protein
Test: apparent Kd, MS2 coat protein; higher = weaker binding; RNA-MaP array; FMN 200 µM where present
Method in brief: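 Apparent Kd: the median of filtered binding-curve fits from single clusters. Designs were transcribed on Illumina sequencing-chip clusters by stalled E. coli RNA polymerase and titrated with SNAP-549-labelled MS2 coat protein from 0.7 or 1.5 nM, doubling to 3 µM, in 100 mM Tris-HCl pH 7.5, 80 mM KCl, 4 mM MgCl2, BSA, DTT, yeast tRNA and Tween-20. Each series ran without and then with constant ligand, and green signal was normalised to red-channel RNA signal and control-cluster median Fmax.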

[1] = designed as: ON switch for flavin mononucleotide, no ligand
[2] = ligand present: flavin mononucleotide, designed as: ON switch for flavin mononucleotide
[3] = designed as: OFF switch for flavin mononucleotide, no ligand
[4] = ligand present: flavin mononucleotide, designed as: OFF switch for flavin mononucleotide

Row | Sequence | apparent Kd [1] [nM] | apparent Kd [2] [nM] | apparent Kd [3] [nM] | apparent Kd [4] [nM]
1 | CCCAAACUUGGGUUUGGUGGUUCAUAGGAUAUGCUUGUACAUGAGGAUCACCCAUGUACUAUUGUGCAGAAGGGUGCAUGGCAA | 36.7 | 26.5 | – | –
2 | UGUCACGUAGUAGGAUAUGACAUGAGGAUCACCCAUGUUAACUCUAACCUCGAGGAUCGUCAUGGUCAGAAGGACUCAGACAAG | – | – | 209 | 75.9
3 | GCAGCACAGUUUUACAUGAGGAUCACCCAUGUCGAUUGUUAUGAGGAUAUGCAUCGUAUGAAGAUGCAGAAGGCAUUGUGCUGC | 6.96 | 5.5 | – | –
4 | AAUUAGGUCACAGGAUAUACAUCAUCCAUAGAUGUAGAAGGGUGUCAAAAUAAUAUCUGACAUGAGGAUCACCCAUGUUUCCAC | 19.5 | 8.97 | – | –
5 | CAAUUUAUGUCAGGAUAUACAAUACAAUGAUUAGUAGAAGGGAUUAAUACAUGAGGAUCACCCAUGUCAUGUGUCAUCGUGCCC | – | – | 24 | 20.7
6 | GGGUACAUCGGAGGAUAUCAUGUAAAUACAUGAGGAUCACCCAUGUCGAUGGAGACAUCGUAGAUUGAGAAGGCCGAUGUACCG | 9.85 | 5.37 | – | –
7 | GUAGCAUACCGAGGAUAUUCUGGGCUUAAAUAAACAUGAGGAUCACCCAUGUGGCGAAAGCCUAGGGAGAAGGCGGAAUGCUAC | 13.7 | 13 | – | –
8 | CUGCUAAUAGGAUAUGCUAGGGAGGCUUCACGUUAGCAGGAACAUGAGGAUCACCCAUGUAGAAGGAUUGUAGA | – | – | 30.2 | 21.2
9 | AAAAAACAUGAGGAUCACCCAUGUAAUAAAACGUCAGGAUAUUGAUUUUAUUAUUUAUUACAAGAAGGGACAAAAA | 133 | 57.6 | – | –
10 | AAUCCACAUGAGGAUCACCCAUGUCAGGAUAUGAACGGUCUGGCACCGUGGGUUCCUGUUGACCGUCAGAAGGGACAAGGGCCC | – | – | 5.69 | 7.72
11 | AUUAUUAAUGCAGGAUAUGAUUAACAUGAGGAUCACCCAUGUGGUGUUGUGAGUAAGGAGAGUGAUCAGAAGGGCAUUUUUUUU | 493 | 695 | – | –
12 | UUAUUAUAUGUAGGAUAUGCAUAUUAUUAUUGUGCAGAAGGACAUGAGGAUCACCCAUGUAUAUUAUUAUUAUAUAUUAUAUGU | – | – | 25.7 | 30.2
13 | ACGUAUCAUGUAGGAUAUGACCCAGGAAACUGGUCAGAAGGACAUGAGGAUCACCCAUGUAGAGUAUGUUAGGAUGACGUAUGC | – | – | 138 | 188
14 | AGCUUCGGUGUCAGGAUAUGGGAAAGGGAACUUACCCAGAAGGGACAUGAGGAUCACCCAUGUGGCUUGACAUG | – | – | 45.3 | 109
15 | ACAUGAGGAUCACCCAUGUGUGCAUAGGAUAUUGUGGAUUAGGGAUGUUUUUUUGGAUUUGCCUACAAGAAGGAUGAAAGUGUU | 14.3 | 12.6 | – | –
16 | CAGAUAAAAGUGUGGUCGUCGACAUGAGGAUCACCCAUGUACGAGGAUAUGUAAUAUACGGUAUAGCAGAAGGCGUAUGGGUGU | – | – | 74.6 | 103
17 | UUGGGAUGCAAGAAGGGUGACAUGAGGAUCACCCAUGUGUUGUGAAGUCUCGAGAUUUUAUGACCAUAGGAUAUUGCACCGAAC | 31.6 | 21.6 | – | –
18 | GAGUCUCUAUUAGAACCGAUACGAACAUGAGGAUCACCCAUGUAGGAUAUGCUAAAAGUUGUGUUGCAGAAGGACAUUUAUCGC | – | – | 11.1 | 10.9
19 | GGAUAGGACAGAGGAUAUACGGGCUAGAGAUACUAGCAAAAUUUCCUCACAUGAGGAUCACCCAUGUAGAAGGCUGUCCUAUCG | – | – | 70.1 | 864
20 | GUGUACAGAGGAUAUAUAUGAGCUAGGAAACUAGCAACCUCACAUGAGGAUCACCCAUGUAGAAGGCUGUACAC | – | – | 103 | 346
21 | UCUGGUCAAGGAUAUGCGUAAUGUGUUACGGCACGAGGUCUACAUGAGGAUCACCCAUGUAGAAGGUGAUCAGA | – | – | 18 | 17.9
22 | AAUAACAGAGGAUAUACUGUUUUAUGUGUUUGUUGUUUUAAACAUGAGGAUCACCCAUGUAGAAGGCUGAAUGA | – | – | 26.5 | 25.2
23 | CCAGCGUAUGUGAGGAUAUGCUGGUCCUUGGAUCAGCAGAAGGCACAUGAGGAUCACCCAUGUGGAAACGUUGG | – | – | 18.7 | 63.5
